Reference: ChEMBL document CHEMBL3588757, “Structure-based design, synthesis and biological testing of piperazine-linked bis-epipodophyllotoxin etoposide analogs” (Bioorg Med Chem, 2015)
pIC50: −log10 of the molar value.

Experiments:
SNB-75 = assay: Cytotoxicity against human SNB75 cells assessed as cell growth at 0.05 uM by SRB assay; assay type: functional; details: read-out: Activity
[1] = Cytotoxicity against human NCI-ADR-RES cells assessed as cell growth at 0.05 uM by SRB assay; assay type: functional; details: read-out: Activity
COLO 205 [2] = assay: Cytotoxicity against human COLO205 cells assessed as cell growth at 5 uM by SRB assay; assay type: functional; details: read-out: Activity
U-251 = assay: Cytotoxicity against human U251 cells assessed as cell growth at 50 uM by SRB assay; assay type: functional; details: read-out: Activity
OVCAR-4 = assay: Cytotoxicity against human OVCAR4 cells assessed as cell growth at 0.005 uM by SRB assay; assay type: functional; details: read-out: Activity
LOX IMVI = assay: Cytotoxicity against human LOXIMVI cells assessed as cell growth at 0.5 uM by SRB assay; assay type: functional; details: read-out: Activity
COLO 205 [3] = assay: Cytotoxicity against human COLO205 cells assessed as cell growth at 0.05 uM by SRB assay; assay type: functional; details: read-out: Activity
SK-MEL-5 = assay: Cytotoxicity against human SK-MEL-5 cells assessed as cell growth at 0.5 uM by SRB assay; assay type: functional; details: read-out: Activity
UO-31 = assay: Cytotoxicity against human UO31 cells assessed as cell growth at 50 uM by SRB assay; assay type: functional; details: read-out: Activity
SR [4] = assay: Cytotoxicity against human SR cells assessed as cell growth at 5 uM by SRB assay; assay type: functional; details: read-out: Activity
SF-268 [5] = assay: Cytotoxicity against human SF268 cells assessed as cell growth at 0.05 uM by SRB assay; assay type: functional; details: read-out: Activity
A549 = assay: Cytotoxicity against human A549/ATCC cells assessed as cell growth at 50 uM by SRB assay; assay type: functional; details: read-out: Activity
SF-268 [6] = assay: Cytotoxicity against human SF268 cells assessed as cell growth at 0.005 uM by SRB assay; assay type: functional; details: read-out: Activity
DU-145 [7] = assay: Cytotoxicity against human DU145 cells assessed as cell growth at 0.5 uM by SRB assay; assay type: functional; details: read-out: Activity
Summary of the method: (§1)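 Measured in the NCI-60 human tumour cell line panel using five-dose testing. Growth was recorded at each dose for each cell line, and a GI50 was derived for each line.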

[8] = Cytotoxicity against human NCI-ADR-RES cells assessed as cell growth at 5 uM by SRB assay; assay type: functional; details: read-out: Activity
SF-268 [9] = assay: Cytotoxicity against human SF268 cells assessed as cell growth at 0.5 uM by SRB assay; assay type: functional; details: read-out: Activity
DU-145 [10] = assay: Cytotoxicity against human DU145 cells assessed as cell growth at 5 uM by SRB assay; assay type: functional; details: read-out: Activity; summary of the method: as §1
OVCAR-5 [11] = assay: Cytotoxicity against human OVCAR5 cells assessed as cell growth at 50 uM by SRB assay; assay type: functional; details: read-out: Activity
SR [12] = assay: Cytotoxicity against human SR cells by SRB assay; assay type: functional
Summary of the method: (§2)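 NCI-60 panel screen; 5-dose testing giving GI50 per cell line, plus a single 10 µM one-dose test. Method details not given beyond the NCI screen.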

NCI-H460 = assay: Cytotoxicity against human NCI-H460 cells assessed as cell growth at 0.5 uM by SRB assay; assay type: functional; details: read-out: Activity
786-0 = assay: Cytotoxicity against human 786-0 cells by SRB assay; assay type: functional
CCRF-CEM = assay: Cytotoxicity against human CCRF-CEM cells by SRB assay; assay type: functional
SF-295 = assay: Cytotoxicity against human SF295 cells assessed as cell growth at 50 uM by SRB assay; assay type: functional; details: read-out: Activity
RPMI-8226 = assay: Cytotoxicity against human RPMI8226 cells by SRB assay; assay type: functional; summary of the method: as §2
SN12C = assay: Cytotoxicity against human SN12C cells assessed as cell growth at 0.05 uM by SRB assay; assay type: functional; details: read-out: Activity
IGROV-1 [13] = assay: Cytotoxicity against human IGROV1 cells assessed as cell growth at 50 uM by SRB assay; assay type: functional; details: read-out: Activity
IGROV-1 [14] = assay: Cytotoxicity against human IGROV1 cells assessed as cell growth at 5 uM by SRB assay; assay type: functional; details: read-out: Activity
SW-620 = assay: Cytotoxicity against human SW620 cells assessed as cell growth at 0.05 uM by SRB assay; assay type: functional; details: read-out: Activity
RXF 393 = assay: Cytotoxicity against human RXF393 cells by SRB assay; assay type: functional; summary of the method: as §2
OVCAR-3 [15] = assay: Cytotoxicity against human OVCAR3 cells assessed as cell growth at 5 uM by SRB assay; assay type: functional; details: read-out: Activity
SNB-19 [16] = assay: Cytotoxicity against human SNB19 cells assessed as cell growth at 5 uM by SRB assay; assay type: functional; details: read-out: Activity
OVCAR-3 [17] = assay: Cytotoxicity against human OVCAR3 cells assessed as cell growth at 0.005 uM by SRB assay; assay type: functional; details: read-out: Activity
NCI-H322M = assay: Cytotoxicity against human NCI-H322M cells by SRB assay; assay type: functional; summary of the method: as §2
CAKI-1 = assay: Cytotoxicity against human Caki1 cells assessed as cell growth at 0.005 uM by SRB assay; assay type: functional; details: read-out: Activity
OVCAR-5 [18] = assay: Cytotoxicity against human OVCAR5 cells assessed as cell growth at 0.05 uM by SRB assay; assay type: functional; details: read-out: Activity
T47D = assay: Cytotoxicity against human T47D cells assessed as cell growth at 0.005 uM by SRB assay; assay type: functional; details: read-out: Activity
[19] = Cytotoxicity against etoposide-resistant human K/VP.5 cells assessed as cell growth inhibition after 72 hrs by MTS assay; assay type: functional, cell-based; details: K/VP.5, 72 h
Summary of the method: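 K/VP.5 cells are a K562-derived subline, 26-fold etoposide-resistant, with decreased topoisomerase IIα mRNA and protein. Cells were grown in suspension in αMEM with 10% fetal calf serum. Drugs were given from DMSO stocks, with final DMSO typically 0.4% or less. Read-out was MTS absorbance after 72 h. Typically nine concentrations were run in duplicate on two days. IC50 came from a four-parameter logistic fit.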

NCI-H522 = assay: Cytotoxicity against human NCI-H522 cells assessed as cell growth at 0.005 uM by SRB assay; assay type: functional; details: read-out: Activity
IGROV-1 [20] = assay: Cytotoxicity against human IGROV1 cells assessed as cell growth at 0.005 uM by SRB assay; assay type: functional; details: read-out: Activity; summary of the method: as §1
ACHN = assay: Cytotoxicity against human ACHN cells assessed as cell growth at 0.5 uM by SRB assay; assay type: functional; details: read-out: Activity
SNB-19 [21] = assay: Cytotoxicity against human SNB19 cells assessed as cell growth at 0.005 uM by SRB assay; assay type: functional; details: read-out: Activity
[22] = read-out: LC50 (the source's name)
[23] = read-out: pLC50 (the source's name) (converted)

COc1cc([C@@H]2c3cc4c(cc3[C@@H](NC(=O)CN3CCN(CCCCCCCCCCN5CCN(CC(=O)N[C@@H]6c7cc8c(cc7[C@@H](c7cc(OC)c(O)c(OC)c7)[C@H]7C(=O)OC[C@@H]76)OCO8)CC5)CC3)[C@H]3COC(=O)[C@H]23)OCO4)cc(OC)c1O
growth at 0.05 µM (SNB-75): 82%
growth at 0.05 µM [1]: 97%
growth at 5 µM (COLO 205 [2]): -13%
growth at 50 µM (U-251): -79%
growth at 0.005 µM (OVCAR-4): 98%
growth at 0.5 µM (LOX IMVI): 21%
growth at 0.05 µM (COLO 205 [3]): 90%
growth at 0.5 µM (SK-MEL-5): 83%
growth at 50 µM (UO-31): -100%
growth at 5 µM (SR [4]): -26%
growth at 0.05 µM (SF-268 [5]): 77%
growth at 50 µM (A549): -41%
growth at 0.005 µM (SF-268 [6]): 97%
growth at 0.5 µM (DU-145 [7]): 22%
growth at 5 µM [8]: 53%
growth at 0.5 µM (SF-268 [9]): 49%
growth at 5 µM (DU-145 [10]): -7%
growth at 50 µM (OVCAR-5 [11]): -88%
GI50 (SR [12]; read-out: GI50): 232 nM
CC50 (SR [12]; [22]): > 50000 nM
TGI (SR [12]; read-out: TGI): 1810 nM
GI50 (SR [12]; read-out: pGI50 (converted)): 229 nM
CC50 (SR [12]; [23]): > 50100 nM
TGI (SR [12]; read-out: pTGI (converted)): 1820 nM
growth at 0.5 µM (NCI-H460): 94%
GI50 (786-0; read-out: GI50): 209 nM
CC50 (786-0; [22]): 18700 nM
TGI (786-0; read-out: TGI): 2340 nM
GI50 (786-0; read-out: pGI50 (converted)): 209 nM
CC50 (786-0; [23]): 18600 nM
TGI (786-0; read-out: pTGI (converted)): 2340 nM
GI50 (CCRF-CEM; read-out: GI50): 80.9 nM
CC50 (CCRF-CEM; [22]): > 50000 nM
GI50 (CCRF-CEM; read-out: pGI50 (converted)): 81.3 nM
CC50 (CCRF-CEM; [23]): > 50100 nM
growth at 50 µM (SF-295): -44%
GI50 (RPMI-8226; read-out: GI50): 16.3 nM
CC50 (RPMI-8226; [22]): > 50000 nM
TGI (RPMI-8226; read-out: TGI): 369 nM
GI50 (RPMI-8226; read-out: pGI50 (converted)): 16.2 nM
CC50 (RPMI-8226; [23]): > 50100 nM
TGI (RPMI-8226; read-out: pTGI (converted)): 372 nM
growth at 0.05 µM (SN12C): 80%
growth at 50 µM (IGROV-1 [13]): -41%
growth at 5 µM (IGROV-1 [14]): 9%
growth at 0.05 µM (SW-620): 75%
GI50 (RXF 393; read-out: GI50): 791 nM
CC50 (RXF 393; [22]): > 50000 nM
TGI (RXF 393; read-out: TGI): 2380 nM
GI50 (RXF 393; read-out: pGI50 (converted)): 794 nM
CC50 (RXF 393; [23]): > 50100 nM
TGI (RXF 393; read-out: pTGI (converted)): 2400 nM
growth at 5 µM (OVCAR-3 [15]): 40%
growth at 5 µM (SNB-19 [16]): -81%
growth at 0.005 µM (OVCAR-3 [17]): 100%
GI50 (NCI-H322M; read-out: GI50): 387 nM
CC50 (NCI-H322M; [22]): > 50000 nM
TGI (NCI-H322M; read-out: TGI): 1640 nM
GI50 (NCI-H322M; read-out: pGI50 (converted)): 389 nM
CC50 (NCI-H322M; [23]): > 50100 nM
TGI (NCI-H322M; read-out: pTGI (converted)): 1620 nM
growth at 0.005 µM (CAKI-1): 93%
growth at 0.05 µM (OVCAR-5 [18]): 83%
growth at 0.005 µM (T47D): 94%
pIC50 [19]: 6.94
growth at 0.005 µM (NCI-H522): 97%
growth at 0.005 µM (IGROV-1 [20]): 90%
growth at 0.5 µM (ACHN): 41%
growth at 0.005 µM (SNB-19 [21]): 99%
